Assay results from ChEMBL document CHEMBL4152228, “Structural-based design, synthesis, and antitumor activity of novel alloxazine analogues with potential selective kinase inhibition” (Eur J Med Chem, 2018).
pIC50: −log10 of the molar value.

Columns and labels:
[1] = biological target: Mast/stem cell growth factor receptor Kit (Homo sapiens) (UniProt P10721); test: Inhibition of c-KIT (unknown origin) at 10 uM by [33P]-ATP radiometric assay
In short: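 Radiometric kinase profiling: purified recombinant kinase (~10–50 nM final) with substrate, assay buffer and compound at 10 µM (control 10% DMSO). Started with 33P-ATP (50 µM stock, 0.8 µCi), run 30 min at ambient temperature, then spotted onto P81 phosphocellulose and washed in 1% phosphoric acid.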

MCF7 [2] = test: Induction of apoptosis in human MCF7 cells assessed as late apoptotic cells at 5 uM after 72 hrs by annexin V-FITC/propidium iodide staining-based flow cytometric method (reference value: 2.6%); format: functional
[3] = biological target: Casein kinase I isoform alpha (Homo sapiens) (UniProt P48729); test: Inhibition of CK1alpha1 (unknown origin) at 10 uM by [33P]-ATP radiometric assay
In short: (§1)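 Radiometric kinase profiling: purified recombinant kinase (~10–50 nM final) with substrate, assay buffer and compound at 10 µM (control 10% DMSO). Started with 33P-ATP (50 µM stock, 0.8 µCi), run 30 min at ambient temperature, then spotted onto P81 phosphocellulose and washed in 1% phosphoric acid. Scintillation counted, no-substrate blank subtracted, single measurement, result given as % change versus control.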

[4] = biological target: Receptor tyrosine-protein kinase erbB-2 (Homo sapiens) (UniProt P04626); test: Inhibition of HER2 (unknown origin) at 10 uM by [33P]-ATP radiometric assay; in short: as §1
MCF7 [5] = test: Induction of apoptosis in human MCF7 cells assessed as necrotic cells at 10 uM after 72 hrs by annexin V-FITC/propidium iodide staining-based flow cytometric method (reference value: 12.6%); format: functional
[6] = biological target: Hepatocyte growth factor receptor (Homo sapiens) (UniProt P08581); test: Inhibition of MET (unknown origin) at 10 uM by [33P]-ATP radiometric assay; in short: as §1
Sequence of Hepatocyte growth factor receptor (Homo sapiens) (P08581 whole entry): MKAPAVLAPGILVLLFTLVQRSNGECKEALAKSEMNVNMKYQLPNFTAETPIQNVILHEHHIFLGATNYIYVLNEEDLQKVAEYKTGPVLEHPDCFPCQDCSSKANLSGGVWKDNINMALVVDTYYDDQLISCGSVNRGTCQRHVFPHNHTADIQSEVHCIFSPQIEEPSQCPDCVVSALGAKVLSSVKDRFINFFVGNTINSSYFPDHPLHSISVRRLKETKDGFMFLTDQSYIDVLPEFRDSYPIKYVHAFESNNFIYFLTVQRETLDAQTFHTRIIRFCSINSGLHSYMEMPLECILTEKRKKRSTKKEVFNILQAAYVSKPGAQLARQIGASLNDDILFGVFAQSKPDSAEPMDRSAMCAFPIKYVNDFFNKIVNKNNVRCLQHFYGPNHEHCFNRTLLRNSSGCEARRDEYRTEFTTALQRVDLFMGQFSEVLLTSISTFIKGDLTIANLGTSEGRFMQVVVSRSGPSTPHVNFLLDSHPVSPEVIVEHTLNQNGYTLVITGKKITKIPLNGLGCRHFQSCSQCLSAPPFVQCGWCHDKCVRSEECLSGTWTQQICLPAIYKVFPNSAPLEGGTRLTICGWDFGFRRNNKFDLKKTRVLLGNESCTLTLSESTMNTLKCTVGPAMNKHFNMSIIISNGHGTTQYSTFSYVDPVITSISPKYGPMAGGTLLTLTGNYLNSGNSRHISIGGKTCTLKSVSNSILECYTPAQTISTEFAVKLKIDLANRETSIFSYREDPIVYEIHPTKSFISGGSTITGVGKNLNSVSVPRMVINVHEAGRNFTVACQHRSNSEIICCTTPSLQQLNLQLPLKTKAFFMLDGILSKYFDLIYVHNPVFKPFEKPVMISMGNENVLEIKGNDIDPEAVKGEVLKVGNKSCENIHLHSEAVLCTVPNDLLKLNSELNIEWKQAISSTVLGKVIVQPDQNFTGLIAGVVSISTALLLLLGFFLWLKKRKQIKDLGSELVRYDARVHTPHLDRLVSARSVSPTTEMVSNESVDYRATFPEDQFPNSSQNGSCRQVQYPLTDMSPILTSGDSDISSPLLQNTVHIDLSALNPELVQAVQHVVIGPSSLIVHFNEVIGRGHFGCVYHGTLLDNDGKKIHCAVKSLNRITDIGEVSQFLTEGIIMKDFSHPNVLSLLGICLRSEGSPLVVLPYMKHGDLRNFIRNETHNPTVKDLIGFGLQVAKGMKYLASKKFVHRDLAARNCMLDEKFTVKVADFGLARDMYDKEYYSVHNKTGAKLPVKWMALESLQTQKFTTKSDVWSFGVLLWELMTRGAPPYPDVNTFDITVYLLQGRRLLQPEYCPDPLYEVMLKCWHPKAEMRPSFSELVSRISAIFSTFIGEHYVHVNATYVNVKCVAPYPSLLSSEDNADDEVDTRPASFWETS

MCF7 [7] = test: Induction of apoptosis in human MCF7 cells assessed as early apoptotic cells at 1 uM after 72 hrs by annexin V-FITC/propidium iodide staining-based flow cytometric method (reference value: 9%); format: functional
MCF7 [8] = test: Induction of apoptosis in human MCF7 cells assessed as late apoptotic cells at 1 uM after 72 hrs by annexin V-FITC/propidium iodide staining-based flow cytometric method (reference value: 2.6%); format: functional
[9] = biological target: Mitogen-activated protein kinase 8 (Homo sapiens) (UniProt P45983); test: Inhibition of JNK1 (unknown origin) at 10 uM by [33P]-ATP radiometric assay; in short: as §1
Sequence of Mitogen-activated protein kinase 8 (Homo sapiens) (P45983 whole entry): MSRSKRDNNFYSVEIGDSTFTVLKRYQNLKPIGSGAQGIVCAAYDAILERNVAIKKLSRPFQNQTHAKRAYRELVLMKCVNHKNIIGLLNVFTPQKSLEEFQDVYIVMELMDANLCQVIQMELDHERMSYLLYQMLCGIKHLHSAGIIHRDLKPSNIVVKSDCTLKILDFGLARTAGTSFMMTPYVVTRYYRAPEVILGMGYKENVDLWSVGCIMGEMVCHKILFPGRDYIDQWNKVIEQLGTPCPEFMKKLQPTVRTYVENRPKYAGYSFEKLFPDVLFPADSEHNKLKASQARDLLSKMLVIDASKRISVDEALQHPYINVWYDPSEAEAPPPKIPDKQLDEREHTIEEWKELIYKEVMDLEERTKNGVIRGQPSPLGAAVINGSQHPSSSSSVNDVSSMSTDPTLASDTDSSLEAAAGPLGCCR

[10] = biological target: Fibroblast growth factor receptor 1 (Homo sapiens) (UniProt P11362); test: Inhibition of FGFR1 (unknown origin) at 10 uM by [33P]-ATP radiometric assay; in short: as §1
MCF7 [11] = test: Induction of apoptosis in human MCF7 cells assessed as early apoptotic cells at 5 uM after 72 hrs by annexin V-FITC/propidium iodide staining-based flow cytometric method (reference value: 9%); format: functional
[12] = biological target: Calcium/calmodulin-dependent protein kinase type II subunit alpha (Homo sapiens) (UniProt Q9UQM7); test: Inhibition of CAMK2-alpha (unknown origin) at 10 uM by [33P]-ATP radiometric assay; in short: as §1
Sequence of Calcium/calmodulin-dependent protein kinase type II subunit alpha (Homo sapiens) (Q9UQM7 whole entry): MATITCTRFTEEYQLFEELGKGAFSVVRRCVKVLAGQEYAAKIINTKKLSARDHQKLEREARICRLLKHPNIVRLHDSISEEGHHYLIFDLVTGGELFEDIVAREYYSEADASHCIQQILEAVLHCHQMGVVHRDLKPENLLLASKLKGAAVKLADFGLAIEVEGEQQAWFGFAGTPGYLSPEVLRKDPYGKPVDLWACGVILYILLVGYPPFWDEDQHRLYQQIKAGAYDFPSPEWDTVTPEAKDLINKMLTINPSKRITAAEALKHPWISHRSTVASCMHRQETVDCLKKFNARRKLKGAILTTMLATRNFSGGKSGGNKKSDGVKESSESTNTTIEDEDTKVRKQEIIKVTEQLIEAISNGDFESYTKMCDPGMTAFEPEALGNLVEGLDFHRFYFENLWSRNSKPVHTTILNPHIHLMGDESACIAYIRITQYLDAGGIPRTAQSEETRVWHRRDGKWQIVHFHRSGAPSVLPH

MCF7 [13] = test: Induction of apoptosis in human MCF7 cells assessed as viable cells at 5 uM after 72 hrs by annexin V-FITC/propidium iodide staining-based flow cytometric method (reference value: 76%); format: functional; details: MCF7, 72 h, read-out: Activity
MCF7 [14] = test: Induction of apoptosis in human MCF7 cells assessed as necrotic cells at 1 uM after 72 hrs by annexin V-FITC/propidium iodide staining-based flow cytometric method (reference value: 12.6%); format: functional
MCF7 [15] = test: Induction of apoptosis in human MCF7 cells assessed as necrotic cells at 5 uM after 72 hrs by annexin V-FITC/propidium iodide staining-based flow cytometric method (reference value: 12.6%); format: functional
MCF7 [16] = test: Induction of apoptosis in human MCF7 cells assessed as early apoptotic cells at 10 uM after 72 hrs by annexin V-FITC/propidium iodide staining-based flow cytometric method (reference value: 9%); format: functional
A2780 = test: Antiproliferative activity against human A2780 cells after 72 hrs by MTT assay; format: functional, cell-based; details: A2780, 72 h
In short: (§2)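 MTT viability assay. Cells grown in RPMI-1640 with 10% heat-inactivated FBS, L-glutamine and 1% penicillin/streptomycin, used within 20 passages. Seeded at 5×10^3 cells/well, left overnight at 37 °C, then exposed to final concentrations of 0.005–50 µM (0.1% DMSO) for up to 72 h. MTT added for 3 h, formazan dissolved in DMSO, absorbance read at 550 nm. IC50 derived relative to untreated controls.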

[17] = biological target: Focal adhesion kinase 1 (Homo sapiens) (UniProt Q05397); test: Inhibition of FAK (unknown origin) at 10 uM by [33P]-ATP radiometric assay; in short: as §1
MCF7 [18] = test: Antiproliferative activity against human MCF7 cells after 72 hrs by MTT assay; format: functional, cell-based; details: MCF7, 72 h; in short: as §2
MCF7 [19] = test: Induction of apoptosis in human MCF7 cells assessed as viable cells at 10 uM after 72 hrs by annexin V-FITC/propidium iodide staining-based flow cytometric method (reference value: 76%); format: functional; details: MCF7, 72 h, read-out: Activity
[20] = biological target: Epidermal growth factor receptor (Homo sapiens) (UniProt P00533); test: Inhibition of EGFR (unknown origin) at 10 uM by [33P]-ATP radiometric assay; in short: as §1
Sequence of Epidermal growth factor receptor (Homo sapiens) (P00533 whole entry): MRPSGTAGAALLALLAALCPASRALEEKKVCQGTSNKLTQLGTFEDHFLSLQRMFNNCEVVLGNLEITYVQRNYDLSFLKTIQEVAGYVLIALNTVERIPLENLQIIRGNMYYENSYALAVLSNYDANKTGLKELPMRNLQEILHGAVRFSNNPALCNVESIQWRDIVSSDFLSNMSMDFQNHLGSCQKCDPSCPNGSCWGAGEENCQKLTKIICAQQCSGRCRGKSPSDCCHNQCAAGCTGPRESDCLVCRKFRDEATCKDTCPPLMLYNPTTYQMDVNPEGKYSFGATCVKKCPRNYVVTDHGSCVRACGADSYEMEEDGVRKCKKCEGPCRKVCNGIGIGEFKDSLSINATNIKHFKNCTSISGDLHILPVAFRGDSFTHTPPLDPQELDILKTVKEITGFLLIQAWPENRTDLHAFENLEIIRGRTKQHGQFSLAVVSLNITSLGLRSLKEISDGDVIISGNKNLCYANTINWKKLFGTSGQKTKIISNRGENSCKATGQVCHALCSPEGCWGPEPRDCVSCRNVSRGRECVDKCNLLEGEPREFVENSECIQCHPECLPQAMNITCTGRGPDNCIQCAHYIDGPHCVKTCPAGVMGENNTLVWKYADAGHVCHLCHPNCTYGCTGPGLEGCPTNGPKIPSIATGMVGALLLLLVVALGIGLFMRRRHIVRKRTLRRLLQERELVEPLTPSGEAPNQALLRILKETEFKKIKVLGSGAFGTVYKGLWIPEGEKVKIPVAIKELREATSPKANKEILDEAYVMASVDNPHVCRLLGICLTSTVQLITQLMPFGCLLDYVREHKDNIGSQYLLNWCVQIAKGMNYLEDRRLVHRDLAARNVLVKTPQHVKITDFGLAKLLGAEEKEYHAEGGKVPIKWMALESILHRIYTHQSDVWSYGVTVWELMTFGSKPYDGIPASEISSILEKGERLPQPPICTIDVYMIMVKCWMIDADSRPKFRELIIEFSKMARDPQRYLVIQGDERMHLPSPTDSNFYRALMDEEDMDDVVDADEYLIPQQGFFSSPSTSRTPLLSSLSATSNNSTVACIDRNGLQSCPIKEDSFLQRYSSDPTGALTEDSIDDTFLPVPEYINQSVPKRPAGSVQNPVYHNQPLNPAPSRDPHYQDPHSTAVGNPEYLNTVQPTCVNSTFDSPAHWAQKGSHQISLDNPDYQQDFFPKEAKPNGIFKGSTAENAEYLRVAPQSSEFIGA

[21] = biological target: Calcium/calmodulin-dependent protein kinase type 1 (Homo sapiens) (UniProt Q14012); test: Inhibition of CAMK1 (unknown origin) at 10 uM by [33P]-ATP radiometric assay; in short: as §1
[22] = biological target: Mitogen-activated protein kinase 3 (Homo sapiens) (UniProt P27361); test: Inhibition of ERK1 (unknown origin) at 10 uM by [33P]-ATP radiometric assay; in short: as §1
[23] = biological target: Activin receptor type-2A (Homo sapiens) (UniProt P27037); test: Inhibition of ACVR2A (unknown origin) at 10 uM by [33P]-ATP radiometric assay; in short: as §1
HCT-116 = test: Antiproliferative activity against human HCT116 cells after 72 hrs by MTT assay; format: functional, cell-based; details: HCT-116, 72 h; in short: as §2
MCF7 [24] = test: Induction of apoptosis in human MCF7 cells assessed as viable cells at 1 uM after 72 hrs by annexin V-FITC/propidium iodide staining-based flow cytometric method (reference value: 76%); format: functional; details: MCF7, 72 h, read-out: Activity
K562 = test: Antiproliferative activity against human K562 cells after 72 hrs by MTT assay; format: functional, cell-based; details: K562, 72 h
[25] = biological target: Vascular endothelial growth factor receptor 1 (Homo sapiens) (UniProt P17948); test: Inhibition of FLT1 (unknown origin) at 10 uM by [33P]-ATP radiometric assay; in short: as §1
MCF7 [26] = test: Induction of apoptosis in human MCF7 cells assessed as late apoptotic cells at 10 uM after 72 hrs by annexin V-FITC/propidium iodide staining-based flow cytometric method (reference value: 2.6%); format: functional
[27] = biological target: Cyclin-dependent kinase 16 (Homo sapiens) (UniProt Q00536); test: Inhibition of CDK16 (unknown origin) at 10 uM by [33P]-ATP radiometric assay; in short: as §1
Sequence of Cyclin-dependent kinase 16 (Homo sapiens) (Q00536 whole entry): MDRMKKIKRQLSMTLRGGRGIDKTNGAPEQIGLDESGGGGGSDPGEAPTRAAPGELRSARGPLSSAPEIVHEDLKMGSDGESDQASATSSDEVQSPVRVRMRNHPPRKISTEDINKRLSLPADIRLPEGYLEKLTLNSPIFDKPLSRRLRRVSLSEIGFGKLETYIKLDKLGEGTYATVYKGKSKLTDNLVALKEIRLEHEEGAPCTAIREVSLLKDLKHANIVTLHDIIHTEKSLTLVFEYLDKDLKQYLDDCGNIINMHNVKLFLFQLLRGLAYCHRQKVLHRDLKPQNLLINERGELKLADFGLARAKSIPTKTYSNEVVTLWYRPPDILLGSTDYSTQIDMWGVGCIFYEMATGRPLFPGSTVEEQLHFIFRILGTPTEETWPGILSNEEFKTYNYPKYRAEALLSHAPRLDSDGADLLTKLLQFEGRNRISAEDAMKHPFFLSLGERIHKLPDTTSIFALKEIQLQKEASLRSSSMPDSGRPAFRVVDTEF

[28] = biological target: Protein kinase C beta type (Homo sapiens) (UniProt P05771); test: Inhibition of PCK-beta2 (unknown origin) at 10 uM by [33P]-ATP radiometric assay; in short: as §1
[29] = biological target: Cyclin-dependent kinase 1/Cyclin A1 (Homo sapiens) (UniProt P06493+P78396); test: Inhibition of CDK1/cyclin A1 (unknown origin) at 10 uM by [33P]-ATP radiometric assay; format: protein-complex assay; in short: as §1
[30] = Antiproliferative activity against human WM793B cells after 72 hrs by MTT assay; format: functional, cell-based; in short: as §2
MCF7 [31] = test: Induction of apoptosis in human MCF7 cells assessed as increase of late apoptotic cells at 10 uM after 72 hrs by annexin V-FITC/propidium iodide staining-based flow cytometric method relative to control; format: functional
In short: (§3)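 MCF-7 cells treated 72 h at final 1, 5, 10 µM, then annexin V-FITC/PI stained in pH 7.4 HEPES binding buffer and analysed by flow cytometry. Early or late apoptotic cell fraction expressed as percent change versus vehicle control: (sample − control)/control × 100. Triplicates.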

MCF7 [32] = test: Induction of apoptosis in human MCF7 cells assessed as increase of early apoptotic cells at 1 to 10 uM after 72 hrs by annexin V-FITC/propidium iodide staining-based flow cytometric method relative to control; format: functional; in short: as §3
MCF7 [33] = test: Induction of apoptosis in human MCF7 cells assessed as increase of early apoptotic cells after 72 hrs by annexin V-FITC/propidium iodide staining-based flow cytometric method; format: functional, cell-based; in short: as §3
MCF7 [34] = test: Induction of apoptosis in human MCF7 cells assessed as increase of early apoptotic cells at 1 uM after 72 hrs by annexin V-FITC/propidium iodide staining-based flow cytometric method relative to control; format: functional

Sequence of Mast/stem cell growth factor receptor Kit (Homo sapiens) (P10721 whole entry): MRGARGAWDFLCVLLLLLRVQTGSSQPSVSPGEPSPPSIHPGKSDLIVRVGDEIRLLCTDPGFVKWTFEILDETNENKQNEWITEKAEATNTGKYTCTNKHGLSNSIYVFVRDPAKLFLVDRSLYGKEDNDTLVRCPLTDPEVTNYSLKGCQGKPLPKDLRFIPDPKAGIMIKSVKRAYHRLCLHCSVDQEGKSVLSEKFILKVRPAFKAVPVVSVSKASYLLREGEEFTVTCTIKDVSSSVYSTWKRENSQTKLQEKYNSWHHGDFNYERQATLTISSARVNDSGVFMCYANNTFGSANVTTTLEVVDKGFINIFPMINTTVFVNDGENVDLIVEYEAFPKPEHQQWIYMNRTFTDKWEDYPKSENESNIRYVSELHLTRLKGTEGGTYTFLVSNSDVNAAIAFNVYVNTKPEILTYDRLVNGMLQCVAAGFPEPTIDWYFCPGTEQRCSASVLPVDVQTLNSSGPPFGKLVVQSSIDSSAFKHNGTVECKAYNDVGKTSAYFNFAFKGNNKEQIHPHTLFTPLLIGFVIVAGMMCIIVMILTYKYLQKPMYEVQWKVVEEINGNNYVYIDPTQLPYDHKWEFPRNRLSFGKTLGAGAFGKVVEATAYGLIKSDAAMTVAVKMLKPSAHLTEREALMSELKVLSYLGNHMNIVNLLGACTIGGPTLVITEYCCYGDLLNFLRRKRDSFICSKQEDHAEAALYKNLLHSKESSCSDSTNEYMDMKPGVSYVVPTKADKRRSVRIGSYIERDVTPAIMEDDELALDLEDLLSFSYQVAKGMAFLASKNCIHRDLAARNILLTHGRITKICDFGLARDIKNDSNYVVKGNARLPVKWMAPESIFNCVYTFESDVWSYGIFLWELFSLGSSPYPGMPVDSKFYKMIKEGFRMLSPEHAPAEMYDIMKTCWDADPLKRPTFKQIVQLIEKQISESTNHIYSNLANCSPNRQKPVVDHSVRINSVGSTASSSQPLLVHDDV

Row | Structure (SMILES) | inhibition [1] | Activity (MCF7 [2]) | inhibition [3] | Activity (MCF7 [5]) | inhibition [6] | Activity (MCF7 [7]) | Activity (MCF7 [8]) | inhibition [9] | inhibition [10] | Activity (MCF7 [11]) | inhibition [12] | viability at 5 µM (MCF7 [13]) | Activity (MCF7 [14]) | Activity (MCF7 [15]) | Activity (MCF7 [16]) | pIC50 (A2780) | pIC50 (MCF7 [18]) | viability at 10 µM (MCF7 [19]) | pIC50 (HCT-116) | pIC50 (K562) | other results
1 | COc1ccc2nc3nc(NCc4ccc(CN5CCN(C)CC5)cc4)[nH]c(=O)c3nc2c1 | -9% | 4.1% | -1% | 16.3% | 2% | 8.1% | 3.7% | -7% | 8% | 5% | 8% | 72.3% | 9.7% | 18.6% | 6.2% | 7.30 | 7.40 | 72.2% | 7.30 | < 4.30 | inhibition [4]: -2%; inhibition [17]: -10%; inhibition [20]: 25%; inhibition [21]: 19%; inhibition [22]: 7%; inhibition [23]: -6%; viability at 1 µM (MCF7 [24]): 78.4%; inhibition [25]: 12%; Activity (MCF7 [26]): 5.4%; inhibition [27]: 12%; inhibition [28]: -7%
2 | O=c1[nH]c(NCc2ccc(CN3CCCCC3)cc2)nc2nc3ccccc3cc12 | 32% |  | -6% |  | 0% |  |  | -7% | -4% |  | 1% |  |  |  |  | 5.00 | 4.94 |  | 4.89 | 5.00 | inhibition [29]: 18%; inhibition [4]: 33%; inhibition [20]: -3%; inhibition [21]: 5%; inhibition [22]: -1%; pIC50 [30]: 4.41; inhibition [27]: -5%; inhibition [28]: 4%
3 | COc1ccc(CCN2CCC(Nc3nc4nc5ccc(C)cc5nc4c(=O)[nH]3)CC2)cc1 | -7% | 14.1% | 9% | 4.8% | 7% | 12.4% | 13.3% | 10% | 1% | 18% | 4% | 64.1% | 7.6% | 3.6% | 20.7% | 6.70 | 6.80 | 44.6% | 6.77 | < 4.30 | fold change (FC) (MCF7 [31]): 12; fold change (FC) (MCF7 [32]): 2; inhibition [20]: -2%; inhibition [21]: 19%; inhibition [22]: 8%; inhibition [23]: -5%; Activity (MCF7 [33]): Dose-dependent effect; pIC50 [30]: < 4.30; viability at 1 µM (MCF7 [24]): 66.7%; inhibition [25]: -5%; Activity (MCF7 [26]): 30%; inhibition [27]: 18%; inhibition [28]: 7%
4 | CC(Nc1nc2nc3ccccc3nc2c(=O)[nH]1)c1ccccc1 (stereo unspecified) |  | 9.7% |  | 7.9% |  | 22.1% | 10.5% |  |  | 14.1% |  | 71.2% | 4% | 5.1% | 14.4% | 6.47 | 6.80 | 45.8% | 6.85 | < 4.30 | fold change (FC) (MCF7 [34]): >2; fold change (FC) (MCF7 [31]): 13; pIC50 [30]: < 4.30; viability at 1 µM (MCF7 [24]): 63.4%; Activity (MCF7 [26]): 32%
